Assay results taken from ChEMBL document CHEMBL3603782, “Antimalarial benzoheterocyclic 4-aminoquinolines: Structure-activity relationship, in vivo evaluation, mechanistic and bioactivation studies” (Bioorg Med Chem, 2015).

How the values were obtained:
[1] = tested on: Plasmodium falciparum; assay: Antiplasmodial activity against multidrug-resistant Plasmodium falciparum K1 infected in human erythrocytes after 48 hrs by [3H]-hypoxanthine incorporation assay; assay type: functional, organism-based
Procedure, shortened: (§1)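 Modified [3H]-hypoxanthine incorporation assay against P. falciparum NF54 (sensitive) and K1 (multidrug-resistant). Values are means of ≥2 or ≥3 independent experiments. The resistance index is the K1 IC50 divided by the NF54 IC50.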

[2] = tested on: Plasmodium falciparum; assay: Antiplasmodial activity against chloroquine-sensitive Plasmodium falciparum NF54 infected in human erythrocytes after 48 hrs by [3H]-hypoxanthine incorporation assay; assay type: functional, organism-based; procedure, shortened: as §1
[3] = tested on: Plasmodium falciparum; assay: Resistance index, ratio of IC50 for multidrug-resistant Plasmodium falciparum K1 to IC50 for chloroquine-sensitive Plasmodium falciparum NF54; assay type: functional; procedure, shortened: as §1
[4] = Lipophilicity, log P of the compound; assay type: physicochemical; conditions: octanol/water
[5] = Inhibition of beta haematin formation after 5 to 6 hrs by pyridine-ferrichrome method; assay type: physicochemical
Procedure, shortened: (§2)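 Modified β-haematin inhibition assay. Compounds from DMSO stocks, 0–1000 µM final, in duplicate. NP-40 added (30.55 µM). Haematin suspension added to give 0.5 M acetate pH 4.8 and 100 µM haematin, then incubated 5–6 h at 37 °C. Free haeme detected with pyridine/H2O/acetone/0.2 M HEPES pH 7.4 reagent (final pyridine ~5% v/v) plus acetone, and absorbance read.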

[6] = tested on: CHO; assay: Cytotoxicity against CHO cells by MTT assay; assay type: cell-based; conditions: Cricetulus griseus
Procedure, shortened: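 CHO cells, MTT assay. Stocks 20 mg/mL in DMSO, diluted in complete medium; undissolved samples tested as suspensions. Emetine served as reference (10-fold dilutions, 6 concentrations, lowest 0.001 µg/mL). IC50 derived from full dose–response curves by non-linear fitting.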

[7] = Selectivity index, ratio of IC50 for CHO cells to IC50 for chloroquine-sensitive Plasmodium falciparum NF54; assay type: toxicity, cell-based; conditions: hamster, read-out: Ratio IC50
[8] = Inhibition of beta haematin formation at 1000 uM after 5 to 6 hrs by pyridine-ferrichrome method; assay type: physicochemical; procedure, shortened: as §2
[9] = tested on: Plasmodium falciparum; assay: Resistance index, ratio of IC50 for multidrug-resistant Plasmodium falciparum K1 to IC50 for Plasmodium falciparum W2; assay type: functional
[10] = Metabolic stability in BALB/c mouse liver microsomes assessed as compound remaining at […] after 30 mins by HPLC-MS/MS analysis in presence of NADPH; assay type: ADME; conditions: read-out: Stability
[11] = Metabolic stability in human liver microsomes assessed as compound remaining at […] after 30 mins by HPLC-MS/MS analysis in presence of NADPH; assay type: ADME; conditions: read-out: Stability

SMILES	IC50 [1]	IC50 [2]	Ratio IC50 [3]	logP [4]	IC50 [5]	IC50 [6]	selectivity ratio [7]	inhibition (INH) [8]	Ratio IC50 [9]	remaining at 0.5 h [10]	remaining at 0.5 h [11]
COCCc1nc2cc(Nc3ccnc4cc(Cl)ccc34)ccc2o1	2110 nM	1090 nM	1.93	3.11							
Clc1ccc2c(Nc3ccc4oc(NCc5ccccn5)nc4c3)ccnc2c1	883 nM	406 nM	2.17		106000 nM	> 240000 nM					
Clc1ccc2c(Nc3ccc4oc(NCc5cccnc5)nc4c3)ccnc2c1	704 nM	309 nM	2.28	4.68	100000 nM	164000 nM	532				
CCN(CC)c1nc2cc([N+](=O)[O-])ccc2o1	> 20000 nM	> 20000 nM						Not Active			
Clc1ccc2c(Nc3ccc4oc(NCc5ccncc5)nc4c3)ccnc2c1	1550 nM	630 nM	2.47	4.55	93000 nM	> 240000 nM					
CCN(CC)CCNc1nc2cc(Nc3ccnc4cc(Cl)ccc34)ccc2[nH]1									4.14		
CN1CCN(c2nc3cc(Nc4ccnc5cc(Cl)ccc45)ccc3o2)CC1	99 nM	51 nM	1.94	3.9	71700 nM	> 240000 nM				18%	61%
CN(C)Cc1nc2cc(Nc3ccnc4cc(Cl)ccc34)ccc2o1	411 nM	213 nM	1.93								
CC[C@H]1CN2CCc3cc(OC)c(OC)cc3[C@@H]2C[C@@H]1C[C@H]1NCCc2cc(OC)c(OC)cc21 [EMETINE]						104 nM					
O=C1CCCN1CCCNc1nc2cc(Nc3ccnc4cc(Cl)ccc34)ccc2o1	773 nM	1880 nM	0.41	2.88	97500 nM	29600 nM	15.8				
Clc1ccc2c(Nc3ccc4oc(N5CCN(c6ccccc6)CC5)nc4c3)ccnc2c1	875 nM	274 nM	3.19	6.05	29600 nM	28700 nM	105				
CCN(CC)CCNc1nc2cc(Nc3ccnc4cc(Cl)ccc34)ccc2o1	42 nM	11 nM	3.82		244000 nM	11500 nM	1040			74%	78%
Clc1ccc2c(Nc3ccc4oc(NCCCN5CCOCC5)nc4c3)ccnc2c1	80 nM	39 nM	2.05	3.09	80100 nM	13700 nM	351			26%	27%
O=[N+]([O-])c1ccc2oc(N3CCN(c4ccccc4)CC3)nc2c1	> 20000 nM	> 20000 nM						Not Active			
Clc1ccc2oc(N3CCN(c4ccccc4)CC3)nc2c1	> 20000 nM	> 20000 nM						Not Active			
CCN(CC)CCCNc1nc2cc(Nc3ccnc4cc(Cl)ccc34)ccc2o1	85 nM	14 nM	6.07	4.12	165000 nM	6370 nM	455			70%	70%

SMILES	IC50 [1]	IC50 [2]	Ratio IC50 [3]	logP [4]	IC50 [5]	IC50 [6]	selectivity ratio [7]	inhibition (INH) [8]	Ratio IC50 [9]	remaining at 0.5 h [10]	remaining at 0.5 h [11]
Clc1cccc(N2CCN(c3nc4cc(Nc5ccnc6cc(Cl)ccc56)ccc4o3)CC2)c1	412 nM	202 nM	2.04	6.57	24700 nM	172000 nM	852			> 99%	36%
Clc1ccc2c(Nc3ccc4oc(NCCc5ccccn5)nc4c3)ccnc2c1	851 nM	402 nM	2.12	4.42	63000 nM	> 240000 nM					
CN1CCN(Nc2nc3cc(Nc4ccnc5cc(Cl)ccc45)ccc3o2)CC1	240 nM	144 nM	1.67	2.6	73300 nM	122000 nM	849				
CN(C)CCCNc1nc2cc(Nc3ccnc4cc(Cl)ccc34)ccc2o1	149 nM	19 nM	7.84	3.44	174000 nM	12600 nM	665			44%	78%
Clc1ccc2c(Nc3ccc(NCCN4CCCC4)nc3)ccnc2c1									4.38		
Clc1cccc(CNc2nc3cc(Nc4ccnc5cc(Cl)ccc45)ccc3o2)c1	223 nM	124 nM	1.8	5.7	27100 nM	25700 nM	207				
O=[N+]([O-])c1ccc2oc(NCc3ccccn3)nc2c1	> 20000 nM	> 20000 nM						Not Active			
CN(C)CCCNc1nc2cc([N+](=O)[O-])ccc2o1	11000 nM	> 20000 nM						Not Active			
CCN(CC)c1nc2cc(Nc3ccnc4cc(Cl)ccc34)ccc2o1	1380 nM	512 nM	2.69	4.78	50700 nM	229000 nM	448				
O=[N+]([O-])c1ccc2oc(NCCc3ccccn3)nc2c1	> 20000 nM	> 20000 nM						Not Active			
O=[N+]([O-])c1ccc2oc(NCCN3CCCC3)nc2c1	2930 nM	1640 nM						Not Active			
Clc1ccc2c(Nc3ccc4[nH]c(NCCN5CCCCC5)nc4c3)ccnc2c1									0.02		
Clc1ccc2c(Nc3ccc(NCCN4CCOCC4)nc3)ccnc2c1									1.78		
CN1CCN(c2nc3cc([N+](=O)[O-])ccc3o2)CC1	> 20000 nM	> 20000 nM						Not Active			
Clc1ccc2c(Nc3ccc4oc(NCCN5CCOCC5)nc4c3)ccnc2c1	198 nM	108 nM	1.83		80000 nM	124000 nM	1150				
Clc1ccc2c(Nc3ccc4sc(NCCN5CCCC5)nc4c3)ccnc2c1									1.17		
